In ChEMBL document CHEMBL1129557, “Aryl phosphoramidate derivatives of d4T have improved anti-HIV efficacy in tissue culture and may act by the generation of a novel intracellular metabolite” (J Med Chem, 1996):

How the values were obtained:
CCRF-CEM [1] = assay: Cytotoxic concentration against CEM cells (in vitro); assay type: functional; conditions: Homo sapiens
Outline: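 Mock-infected CEM cultures exposed to compound dilutions alongside the antiviral assay and scored at day 4. CC₅₀ is the concentration reducing cell number by 50%.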

MT4 [2] = assay: Cytotoxic concentration against MT-4 cells (in vitro); assay type: functional; conditions: Homo sapiens
Outline: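 Mock-infected MT-4 cultures (5 × 10⁵ cells/mL) exposed to compound dilutions for 5 days. Viable cells counted by trypan blue. CC₅₀ is the concentration reducing viable cell number by 50%.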

CEM-TK(-) (Homo sapiens) = assay: Activity against HIV-1 in CEM/TK cells (in vitro)
CCRF-CEM [3] = assay: Activity against HIV-1 in CEM cells (in vitro); assay type: functional, cell-based; conditions: Homo sapiens
Outline: (§1)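 Cells at 5 × 10⁵/mL infected with HIV-1 (IIIB) or HIV-2 (ROD) at about 100 CCID50/mL, then mixed with dilutions of test compound. After 4 days, giant cell formation scored microscopically. EC₅₀ is the concentration cutting giant cells by 50%. Mean of two to four independent experiments.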

CCRF-CEM [4] = assay: Activity against HIV-2 in CEM cells (in vitro); assay type: functional, cell-based; conditions: Homo sapiens; outline: as §1
MT4 [5] = assay: Activity against HIV-1 in MT-4 cells (in vitro); assay type: functional, cell-based; conditions: Homo sapiens
Outline: (§2)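 MT-4 cells at 5 × 10⁵/mL infected with HIV-1 (IIIB) or HIV-2 (ROD) at about 100 CCID50/mL and exposed to compound dilutions. After 5 days, viable cells counted by trypan blue staining. EC₅₀ is the concentration protecting cells against viral cytopathogenicity by 50%. Mean of two to four independent experiments.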

MT4 [6] = assay: Activity against HIV-2 in MT-4 cells (in vitro); assay type: functional, cell-based; conditions: Homo sapiens; outline: as §2
CCRF-CEM [7] = assay: Compound was tested for activity against HIV-2 in CEM cells; assay type: functional, cell-based; conditions: Homo sapiens; outline: as §1

| Compound | EC50 (CEM-TK(-) (Homo sapiens)) | EC50 (CCRF-CEM [3]) | EC50 (CCRF-CEM [4]) | EC50 (CCRF-CEM [7]) | CC50 (CCRF-CEM [1]) | CC50 (MT4 [2]) | EC50 (MT4 [5]) | EC50 (MT4 [6]) |
| --- | --- | --- | --- | --- | --- | --- | --- | --- |
| COC(=O)C(C)NP(=O)(OCC1C=CC(n2cc(C)c(=O)[nH]c2=O)O1)Oc1cc(Cl)cc(Cl)c1 (stereo not drawn) | 0.11 µM | 0.11 µM | 0.15 µM | – | 26.9 µM | 10.5 µM | 0.037 µM | 0.12 µM |
| COC(=O)C(CCSC)NP(=O)(OCC1C=CC(n2cc(C)c(=O)[nH]c2=O)O1)Oc1ccccc1 (stereo not drawn) | 0.33 µM | 0.6 µM | 0.8 µM | – | > 250 µM | 22 µM | 0.23 µM | 0.38 µM |
| COC(=O)C(Cc1ccccc1)NP(=O)(OCC1C=CC(n2cc(C)c(=O)[nH]c2=O)O1)Oc1ccccc1 (stereo not drawn) | 0.33 µM | 0.8 µM | 1.35 µM | – | 216 µM | 34.1 µM | 0.19 µM | 0.38 µM |
| COC(=O)C(CC(C)C)NP(=O)(OCC1C=CC(n2cc(C)c(=O)[nH]c2=O)O1)Oc1ccccc1 (stereo not drawn) | 0.4 µM | 1.1 µM | – | 2.23 µM | > 250 µM | 61.5 µM | 0.2 µM | 0.47 µM |
| CCc1ccc(OP(=O)(NC(C)C(=O)OC)OCC2C=CC(n3cc(C)c(=O)[nH]c3=O)O2)cc1 (stereo not drawn) | 0.06 µM | 0.07 µM | 0.16 µM | – | 60 µM | > 100 µM | 0.057 µM | 0.063 µM |
| COC(=O)C(C)NP(=O)(OC[C@@H]1C=C[C@H](n2cc(C)c(=O)[nH]c2=O)O1)Oc1ccccc1 (stereo partly drawn) | 0.075 µM | 0.182 µM | 0.2 µM | – | 100 µM | > 100 µM | 0.0665 µM | 0.067 µM |
| COC(=O)C(C)NP(=O)(OCC1C=CC(n2cc(C)c(=O)[nH]c2=O)O1)Oc1ccc(Br)cc1Br (stereo not drawn) | 0.025 µM | 0.04 µM | 0.055 µM | – | 16 µM | – | – | – |
| COC(=O)C(NP(=O)(OCC1C=CC(n2cc(C)c(=O)[nH]c2=O)O1)Oc1ccccc1)C(C)C (stereo not drawn) | 4 µM | 12.5 µM | 12.5 µM | – | > 250 µM | > 250 µM | 3.58 µM | 11.2 µM |
| COC(=O)C(C)NP(=O)(OC[C@@H]1C=C[C@H](n2cc(C)c(=O)[nH]c2=O)O1)Oc1cccc(C(F)(F)F)c1 (stereo partly drawn) | 0.11 µM | 0.15 µM | 0.15 µM | – | 29.8 µM | 9.75 µM | 0.046 µM | 0.11 µM |
| COC(=O)C(C)NP(=O)(OCC1C=CC(n2cc(C)c(=O)[nH]c2=O)O1)Oc1c(F)c(F)c(F)c(F)c1F (stereo not drawn) | 8.5 µM | 2.5 µM | 3.7 µM | – | 115 µM | 82.2 µM | 1.72 µM | 4.07 µM |

Further lines, with some results ahead:

| EC50 (CEM-TK(-) (Homo sapiens)) | EC50 (CCRF-CEM [3]) | EC50 (CCRF-CEM [4]) | EC50 (CCRF-CEM [7]) | Compound | CC50 (CCRF-CEM [1]) | CC50 (MT4 [2]) | EC50 (MT4 [5]) | EC50 (MT4 [6]) |
| --- | --- | --- | --- | --- | --- | --- | --- | --- |
| > 100 µM | – | – | – | Cc1cn([C@H]2C[C@H](N=[N+]=[N-])[C@@H](CO)O2)c(=O)[nH]c1=O [ZIDOVUDINE] | > 500 µM | 6 µM | – | – |
| 7 µM | 6 µM | 6 µM | – | COC(=O)CNP(=O)(OCC1C=CC(n2cc(C)c(=O)[nH]c2=O)O1)Oc1ccccc1 (stereo not drawn) | > 250 µM | > 250 µM | 1.34 µM | 6.71 µM |
| 33.3 µM | 0.8 µM | 0.775 µM | – | Cc1cn([C@H]2C=C[C@@H](CO)O2)c(=O)[nH]c1=O [STAVUDINE] | 174 µM | 19 µM | 0.651 µM | 0.77 µM |
| 48 µM | 48 µM | 240 µM | – | CCOP(=O)(NC(C)C(=O)OC)OCC1C=CC(n2cc(C)c(=O)[nH]c2=O)O1 (stereo not drawn) | > 250 µM | > 250 µM | 28.5 µM | 62.5 µM |
| > 250 µM | 20 µM | 50 µM | – | COC(=O)C(C)NP(=O)(OC)OCC1C=CC(n2cc(C)c(=O)[nH]c2=O)O1 (stereo not drawn) | > 250 µM | > 250 µM | 25.4 µM | 50.9 µM |
